The source made the active and inactive calls. The calls are words filed in the database; no cut-off is given here.

For experiment [1], the target named is T1, Catechol O-methyltransferase (Rattus norvegicus) (UniProt P22734).
T1 sequence (whole entry): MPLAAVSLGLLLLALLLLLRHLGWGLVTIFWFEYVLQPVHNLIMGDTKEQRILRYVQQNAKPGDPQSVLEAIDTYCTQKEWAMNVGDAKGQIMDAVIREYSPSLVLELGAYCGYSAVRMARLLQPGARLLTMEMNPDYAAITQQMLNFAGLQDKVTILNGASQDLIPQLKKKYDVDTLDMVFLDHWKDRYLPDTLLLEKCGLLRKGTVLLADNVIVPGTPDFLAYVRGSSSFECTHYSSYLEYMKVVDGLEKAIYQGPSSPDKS
Description: Ability to inhibit Catechol O-methyltransferase from rat liver at a concentration of 1 mM. Inhibition pattern was reported; Competitive kinetics. The gist of the method:
(§1)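 COMT purified from male Sprague–Dawley rat liver (180–200 g) through the calcium phosphate step, then reactivated before use by 40 min preincubation at 37 °C in pH 7.6 phosphate buffer with 4 mM DTT. Radiochemical assay: 3,4-dihydroxybenzoic acid variable (0.02–0.20 mM), SAM 0.2 mM plus 0.05 μCi SAM-¹⁴CH₃, Mg²⁺ 1 mM, DTT 4 mM, 100 mM phosphate pH 7.6. Inhibition pattern and Kis/Kii taken from double-reciprocal plots.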

Experiment [2] has as its target T1, Catechol O-methyltransferase (Rattus norvegicus). Description: Ability to inhibit Catechol O-methyltransferase kinetic inhibition Kis constant was reported. A digest of the protocol:
as §1

Experiment [3] has the same target. The experiment is described as follows: Ability to inhibit Catechol O-methyltransferase from rat liver. kinetic inhibition Kis constant was reported. A digest of the protocol: as §1
The target is the same in experiment [4]. The experiment is described as follows: Ability to inhibit Catechol O-methyltransferase from rat liver. kinetic inhibition Kii constant was reported. A digest of the protocol:
as §1

Experiment [5] has the same target. The experiment is described as follows: Ability to inhibit Catechol O-methyltransferase from rat liver at a concentration of 1 mM. Inhibition pattern was reported; Noncompetitive kinetics. A digest of the protocol:
as §1

Experiment [6] has the same target. The experiment is described as follows: Ability to inhibit Catechol O-methyltransferase kinetic inhibition Kii constant was reported. The gist of the method:
as §1

The target is the same in experiment [7]. Description: Ability to inhibit Catechol O-methyltransferase from rat liver at a concentration of 1 mM. Inhibition pattern was reported; No inhibitory activity. The gist of the method:
as §1

Experiment [8] has the same target. The experiment is described as follows: Ability to inhibit Catechol O-methyltransferase. Following kinetic inhibition constants Kis was reported. A digest of the protocol: as §1
Experiment [9] shares this target. Description: Ability to inhibit Catechol O-methyltransferase. Following kinetic inhibition constants Kii was reported. The gist of the method:
as §1

With `COc1c(O)cc(C=O)cc1[N+](=O)[O-]`, in experiment [1], the inhibition entry is on record as “Competitive kinetics”. Further, the Kis in experiment [2] came to 0.7 µM.

`COc1c(O)cc(C(=O)O)cc1Cl` registered a Kis in experiment [3] of 394 µM. In addition, the inhibition entry in experiment [1] is reported as “Competitive kinetics”.

Compound `COc1cc(C(=O)O)cc(O)c1OC` gave a Kii in experiment [4] of 521 µM. The compound also gave a Kis in experiment [3] of 999 µM. The inhibition pattern result in experiment [5] is on record as “Noncompetitive kinetics”.

For the compound `COc1c(O)cc(C=O)cc1I`, in experiment [2], the Kis came to 111 µM. The compound further gave a Kii in [6] of 56.6 µM. Further, the inhibition pattern result in [5] was “Noncompetitive kinetics”.

As for `COc1c(O)cc(C(=O)O)cc1C#N`, in experiment [4], the Kii was 571 µM. Besides, the Kis in experiment [3] came out at 589 µM. For the same compound, in experiment [5], the inhibition pattern result is “Noncompetitive kinetics”.

On to `COc1ccc(C(=O)O)cc1O`, for which, in [7], the inhibition result is “inactive”.

In turn, `COc1c(O)cc(C=O)cc1F` came in with a Kis in experiment [2] of 56.9 µM. Further, the Kii in experiment [6] worked out at 48.4 µM. The inhibition entry in experiment [5] is recorded as “Noncompetitive kinetics”.

In experiment [2], `COc1c(O)cc(C=O)cc1O` had a Kis of 9.98 µM. For the same compound, the Kii in [6] was found to be 16.1 µM. Moreover, the inhibition pattern result in experiment [5] was “Noncompetitive kinetics”.

For `COc1c(O)cc(C=O)cc1Br`, the Kis in [2] was 31.8 µM. The compound also came in with a Kii in [6] of 16.5 µM. In addition, the inhibition pattern result in experiment [5] is reported as “Noncompetitive kinetics”.

As to `COc1c(O)cc(C(=O)O)cc1Br`, in experiment [3], the Kis worked out at 340 µM. In addition, the inhibition result in experiment [1] is given as “Competitive kinetics”.

In the case of `COc1c(N)cc(C(=O)O)cc1O`, the inhibition entry in experiment [7] was “inactive”.

Consider `COc1c(O)cc(C(=O)O)cc1N(C)C`, for which, in experiment [7], the inhibition entry was “inactive”.

With `COc1ccc(C=O)cc1O`, the inhibition entry in experiment [7] is “inactive”.

In the case of `COc1c(O)cc(C(=O)O)cc1[N+](=O)[O-]`, the Kii in [4] amounted to 247 µM. In experiment [3], this compound came in with a Kis of 50.2 µM. Besides, the inhibition pattern result in experiment [5] was “Noncompetitive kinetics”.

For `CCOC(=S)Sc1cc(C=O)cc(O)c1OC`, in experiment [8], the Kis is 885 µM. The same compound yielded a Kii in experiment [9] of 272 µM. Besides, the inhibition pattern result in [5] was “Noncompetitive kinetics”.

In the case of `COc1c(O)cc(C(=O)O)cc1I`, the inhibition result in [7] was “inactive”.

On to `COc1c(O)cc(C=O)cc1Cl`, for which the Kis in [2] worked out at 31.6 µM. Also, the Kii in experiment [6] was found to be 10.8 µM. The inhibition pattern result in experiment [5] is reported as “Noncompetitive kinetics”.

Values taken from ChEMBL document CHEMBL1122022, “Catechol O-methyltransferase. 10. 5-Substituted 3-hydroxy-4-methoxybenzoic acids (isovanillic acids) and 5-substituted 3-hydroxy-4-methoxybenzaldehydes (isovanillins) as potential inhibitors” (J Med Chem, 1982).
